# Experimental data of several laboratories.
# Lines come from different studies, so protocols differ.
SMILES,target or system,test,test system,setting,quantity,result
COc1c(N2CC3CCCNC3C2)c(F)cc2c(=O)c(C(=O)OCc3cnc([N+](=O)[O-])s3)cn(C3CC3)c12 (centres unmarked),Escherichia coli,microbial growth,ATCC25922,,MIC,0.09 µM
Oc1c(Cl)cc(Cl)cc1-c1[nH]c(Cl)c(Cl)c1Cl,Staphylococcus aureus,microbial growth,BAA44 MRSA,,MIC,0.06 µM
N.N.[Cl][Pt][Cl],HK-2,"cell growth or viability, MTT",,72 h,IC50,7.59 µM
COc1c(N2C[C@@H]3CCCN[C@@H]3C2)c(F)cc2c(=O)c(C(=O)O)cn(C3CC3)c12,Escherichia coli,microbial growth,ATCC25922,,MIC,0.03 µM
O=c1ccc2nc3ccc(O)cc3oc-2c1,Escherichia coli,microbial growth,,24 h,MIC,> 32 µg/mL
Oc1c(Br)cc(Br)cc1-c1[nH]c(Br)c(Br)c1Br,Staphylococcus aureus,microbial growth,ATCC29213 MSSA,,MIC,0.58 µM
O=c1ccc2nc3ccc(OCc4ccc([N+](=O)[O-])o4)cc3oc-2c1,Staphylococcus aureus,microbial growth,MRSA,24 h,MIC,> 32 µg/mL
CN[C@H](CC(C)C)C(=O)N[C@H]1C(=O)N[C@@H](CC(N)=O)C(=O)N[C@H]2C(=O)N[C@H]3C(=O)N[C@H](C(=O)N[C@H](C(=O)O)c4cc(O)cc(O)c4-c4cc3ccc4O)[C@H](O)c3ccc(c(Cl)c3)Oc3cc2cc(c3O[C@@H]2O[C@H](CO)[C@@H](O)[C@H](O)[C@H]2O[C@H]2C[C@](C)(N)[C@H](O)[C@H](C)O2)Oc2ccc(cc2Cl)[C@H]1O,Staphylococcus aureus,"microbial growth, broth dilution",MRSA,"24 h, drug-resistant strain",MIC,0.67 µM
